# Data published in ChEMBL document CHEMBL4689842, “EUbOPEN Chemogenomics Library wave 1” (2021).
# “And” between values parts separate entries of the source, which are not always exact repeats. Equal values may be shown once.
# Tested on: Fibroblast
# Assay: Multiplex assay against human fibroblast
# Assay type: toxicity, cell-based
# Summary of the method: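 Four dyes were applied at seeding to live cells: Hoechst33342, BioTracker Green Microtubule Cytoskeleton Dye, MitoTracker Red and Annexin V Alexa Fluor 680. Imaging after compound addition used a CQ1 microscope at 37°C and 5% CO2. CellPathfinder machine-learning gating then sorted cells into Hoechst high-intensity objects or normal cells, normal cells into healthy, pyknosed or fragmented nuclei, and pyknosed cells into mitotic or apoptotic, with tubulin, mitochondrial-mass and membrane-permeability phenotypes given as per cents of healthy-nucleus cells.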
# [1] = 12 h, 1 µM, compound concentration 1 uM, replicate 1
# [2] = 12 h, 1 µM, compound concentration 1 uM, replicate 2
# [3] = 12 h, 10 µM, compound concentration 10 uM, replicate 1
# [4] = 12 h, 10 µM, compound concentration 10 uM, replicate 2
# [5] = 24 h, 1 µM, compound concentration 1 uM, replicate 1
# [6] = 24 h, 1 µM, compound concentration 1 uM, replicate 2
# [7] = 24 h, 10 µM, compound concentration 10 uM, replicate 1
# [8] = 24 h, 10 µM, compound concentration 10 uM, replicate 2
# [9] = 48 h, 1 µM, compound concentration 1 uM, replicate 1
# [10] = 48 h, 1 µM, compound concentration 1 uM, replicate 2
# [11] = 48 h, 10 µM, compound concentration 10 uM, replicate 1
# [12] = 48 h, 10 µM, compound concentration 10 uM, replicate 2
structure (smiles),measurement,setting,value
O=C(NCCCC1CCCCC1)c1ccc(CNC(=O)c2cnn(-c3ccccc3)c2C(F)(F)F)cc1 [SR-321],Population Apoptotic (%),[1],68% [middle of 4 runs]
same,Population Fragmented Nuclei (%),[1],20% and 21% and 28%
same,Population Healthy Nuclei (%),[1],35% and 39% and 42%
same,Population Hoechst High Intensity Objects (%),[1],12% and 11% and 10%
same,Population Mitochondria Different-Phenotype (%),[1],13% [middle of 4 runs]
same,Population Mitotic Cells (%),[1],36% [middle of 4 runs]
same,Population Normal (%),[1],87% and 88% and 89%
same,Population Pyknosed Nuclei (%),[1],39% [middle of 4 runs]
same,Total Cell Count,[1],176 [middle of 4 runs]
same,Population Membrane Permeable-Phenotype (%),[2],14% and 0% and 22%
same,Population Normal (%),[2],91% and 78% and 92% and 56%
same,Population Pyknosed Nuclei (%),[2],5% and 6% and 4%
same,Total Cell Count,[2],72 [middle of 4 runs]
same,Population Apoptotic (%),[3],50% and 60% and 77%
same,Population Fragmented Nuclei (%),[3],23% [middle of 4 runs]
same,Population Healthy Nuclei (%),[3],36% and 34% and 55%
same,Population Hoechst High Intensity Objects (%),[3],10% and 9% and 6%
same,Population Mitotic Cells (%),[3],49% [middle of 4 runs]
same,Population Normal (%),[3],89% and 90% and 93%
same,Population Pyknosed Nuclei (%),[3],46% and 38% and 43%
same,Total Cell Count,[3],161 [middle of 4 runs]
same,Population Healthy Nuclei (%),[4],71% and 66% and 69%
same,Population Membrane Permeable-Phenotype (%),[4],5% and 2% and 0%
same,Population Mitotic Cells (%),[4],80% and 81% and 44%
same,Population Normal (%),[4],73% and 94% and 91% and 70%
same,Total Cell Count,[4],103 [middle of 4 runs]
same,Population Apoptotic (%),[5],31% and 58% and 66%
same,Population Fragmented Nuclei (%),[5],20% [middle of 4 runs]
same,Population Healthy Nuclei (%),[5],48% [middle of 4 runs]
same,Population Hoechst High Intensity Objects (%),[5],13% [middle of 4 runs]
same,Population Mitochondria Different-Phenotype (%),[5],6% [middle of 4 runs]
same,Population Mitotic Cells (%),[5],68% and 41% and 33%
same,Population Normal (%),[5],86% and 90% and 82% and 87%
same,Population Pyknosed Nuclei (%),[5],33% [middle of 4 runs]
same,Total Cell Count,[5],174 [middle of 4 runs]
same,Population Membrane Permeable-Phenotype (%),[6],4% [middle of 4 runs]
same,Population Mitochondria Different-Phenotype (%),[6],19% and 12% and 7%
same,Population Mitotic Cells (%),[6],100% and 40% and 60%
same,Population Normal (%),[6],85% and 95% and 89% and 56%
same,Total Cell Count,[6],79 [middle of 4 runs]
same,Population Apoptotic (%),[7],50% and 57% and 51% and 64%
same,Population Fragmented Nuclei (%),[7],16% and 31% and 23%
same,Population Healthy Nuclei (%),[7],42% [middle of 4 runs]
same,Population Hoechst High Intensity Objects (%),[7],12% [middle of 4 runs]
same,Population Mitotic Cells (%),[7],49% and 42% and 48% and 35%
same,Population Normal (%),[7],85% and 90% and 89% and 87%
same,Population Pyknosed Nuclei (%),[7],46% and 36% and 34%
same,Total Cell Count,[7],148 [middle of 4 runs]
same,Population Apoptotic (%),[8],33% and 44%
same,Population Fragmented Nuclei (%),[8],20% and 42%
same,Population Healthy Nuclei (%),[8],67% and 65% and 40%
same,Population Membrane Permeable-Phenotype (%),[8],4% [middle of 4 runs]
same,Population Mitotic Cells (%),[8],50% and 66% and 55%
same,Population Normal (%),[8],93% and 81% and 92% and 63%
same,Population Pyknosed Nuclei (%),[8],15% [middle of 4 runs]
same,Total Cell Count,[8],103 [middle of 4 runs]
same,Population Apoptotic (%),[9],75% and 54% and 59%
same,Population Fragmented Nuclei (%),[9],29% and 25% and 21%
same,Population Healthy Nuclei (%),[9],44% and 51% and 53%
same,Population Hoechst High Intensity Objects (%),[9],16% and 14% and 15%
same,Population Membrane Permeable-Phenotype (%),[9],36% and 26% and 20%
same,Population Mitochondria Different-Phenotype (%),[9],2% and 6%
same,Population Mitotic Cells (%),[9],24% and 45% and 40%
same,Population Normal (%),[9],83% and 85% and 84%
same,Population Pyknosed Nuclei (%),[9],26% and 22% and 24%
same,Population Tubulin-Different-Phenotype (%),[9],38% and 34% and 20%
same,Total Cell Count,[9],132 and 170 and 130
same,Population Fragmented Nuclei (%),[10],14% and 19% and 13%
same,Population Healthy Nuclei (%),[10],85% and 80%
same,Population Hoechst High Intensity Objects (%),[10],13% and 9%
same,Population Membrane Permeable-Phenotype (%),[10],16% and 10%
same,Population Mitochondria Different-Phenotype (%),[10],1% and 0%
same,Population Mitotic Cells (%),[10],0%
same,Population Normal (%),[10],86% and 90%
same,Population Pyknosed Nuclei (%),[10],1% and 0%
same,Population Tubulin-Different-Phenotype (%),[10],28% and 17% and 14%
same,Total Cell Count,[10],116 and 92 and 152
same,Population Apoptotic (%),[11],63% and 65% and 75%
same,Population Fragmented Nuclei (%),[11],27% and 40% and 39%
same,Population Healthy Nuclei (%),[11],39% and 42%
same,Population Hoechst High Intensity Objects (%),[11],15% and 13% and 9%
same,Population Membrane Permeable-Phenotype (%),[11],15% and 23% and 22%
same,Population Mitochondria Different-Phenotype (%),[11],10% and 23% and 14%
same,Population Mitotic Cells (%),[11],36% and 35% and 24%
same,Population Normal (%),[11],84% and 86% and 90%
same,Population Pyknosed Nuclei (%),[11],33% and 16% and 21%
same,Population Tubulin-Different-Phenotype (%),[11],46% and 52% and 68%
same,Total Cell Count,[11],117 and 138 and 152
same,Population Apoptotic (%),[12],50% and 100%
same,Population Fragmented Nuclei (%),[12],21%
same,Population Healthy Nuclei (%),[12],68% and 76% and 75%
same,Population Hoechst High Intensity Objects (%),[12],8% and 14%
same,Population Mitochondria Different-Phenotype (%),[12],7% and 5% and 11%
same,Population Normal (%),[12],91% and 85%
same,Population Tubulin-Different-Phenotype (%),[12],67% and 60% and 42%
same,Total Cell Count,[12],108 and 85 and 70
CNCc1ccccc1-c1csc([C@H](C)Nc2nc(C)nc3cc(OC)c(OC)cc23)c1 [BAY-294],Population Apoptotic (%),[3],43% and 56% and 82%
same,Population Fragmented Nuclei (%),[3],26% and 31% and 27%
same,Population Membrane Permeable-Phenotype (%),[3],18% and 34% and 33%
same,Population Normal (%),[3],70% and 93% and 84%
same,Population Pyknosed Nuclei (%),[3],25% and 52% and 62%
same,Population Tubulin-Different-Phenotype (%),[3],34% and 69% and 83%
same,Population Apoptotic (%),[4],78% and 55% and 57%
same,Population Fragmented Nuclei (%),[4],54% and 37% and 46%
same,Population Hoechst High Intensity Objects (%),[4],27% and 35% and 55%
same,Population Mitotic Cells (%),[4],21% and 45% and 42%
same,Population Normal (%),[4],72% and 64% and 44%
same,Population Pyknosed Nuclei (%),[4],31% and 19% and 30%
same,Population Tubulin-Different-Phenotype (%),[4],77% and 56% and 100%
same,Population Apoptotic (%),[7],54% and 89%
same,Population Fragmented Nuclei (%),[7],17% and 38% and 29%
same,Population Hoechst High Intensity Objects (%),[7],41% and 14% and 31%
same,Population Normal (%),[7],58% and 85% and 68%
same,Population Pyknosed Nuclei (%),[7],32% and 54% and 49%
same,Population Tubulin-Different-Phenotype (%),[7],31% and 43% and 83%
same,Population Apoptotic (%),[8],31% and 93% and 78%
same,Population Fragmented Nuclei (%),[8],33% and 60% and 52%
same,Population Hoechst High Intensity Objects (%),[8],37% and 38% and 54%
same,Population Normal (%),[8],62% and 61% and 45%
same,Population Pyknosed Nuclei (%),[8],29% and 33% and 27%
same,Population Apoptotic (%),[11],75%
same,Population Fragmented Nuclei (%),[11],40%
same,Population Healthy Nuclei (%),[11],44%
same,Population Hoechst High Intensity Objects (%),[11],35%
same,Population Membrane Permeable-Phenotype (%),[11],43%
same,Population Mitochondria Different-Phenotype (%),[11],52%
same,Population Mitotic Cells (%),[11],25%
same,Population Normal (%),[11],64%
same,Population Pyknosed Nuclei (%),[11],15%
same,Population Tubulin-Different-Phenotype (%),[11],65%
same,Population Apoptotic (%),[12],100%
same,Population Fragmented Nuclei (%),[12],84%
same,Population Healthy Nuclei (%),[12],8%
same,Population Hoechst High Intensity Objects (%),[12],31%
same,Population Membrane Permeable-Phenotype (%),[12],0%
same,Population Mitochondria Different-Phenotype (%),[12],100%
same,Population Mitotic Cells (%),[12],0%
same,Population Normal (%),[12],68%
same,Population Pyknosed Nuclei (%),[12],7%
same,Population Tubulin-Different-Phenotype (%),[12],0%
